The target in experiment [1] is T1, Glutamate NMDA receptor (Rattus norvegicus) (UniProt P35439+Q00959+Q00960+Q00961+Q62645+Q8VHN2+Q9R1M7). Nature of the experiment: (§1) Inhibition of stimulus-evoked CA1 pyramidal cell NMDA receptor of the rat hippocampus. It counts as functional, tissue-based. In a few lines:
(§2)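 Transverse hippocampal slices (500 µm) from 30-50 day male Sprague-Dawley rats. Schaffer collateral stimulation at 0.1 ms, 4-30 V, 0.1 Hz. Extracellular field potential peak amplitude recorded in CA1 stratum radiatum at 34 °C. Medium held 0.1 mM Mg2+ plus 10 μM CNQX to isolate NMDA responses. Drug doubled every 4 min from subthreshold until >70% decline or 8 mM. IC50 interpolated from the log concentration plot; mean of ≥4 experiments.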

Experiment [2] is filed under the species Rattus norvegicus. Nature of the experiment: (§3) Inhibition of stimulus-evoked kainate/AMPA receptor responses in CA1 pyramidal cells of the rat hippocampus before QUIS exposure. It counts as functional. In a few lines: (§4)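 Schaffer collateral-evoked CA1 field potential in 500 µm rat hippocampal slices, recording medium with 2.4 mM Mg2+, 34 °C. IC50 from 4-min doubling concentration steps, interpolated at 50% peak-amplitude loss; mean of ≥4 experiments. Measured first, then after 5 min 16 μM L-quisqualic acid and washout, then again after 5 min 2 mM L-α-aminoadipic acid and washout.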

The species entered for experiment [3] is Rattus norvegicus. Nature of the experiment: Inhibition of stimulus-evoked response in lateral perforant path of the rat hippocampus.
Experiment [4] is filed under the species Rattus norvegicus. Nature of the experiment: (§5) Inhibition of stimulus-evoked kainate/AMPA receptor responses in CA1 pyramidal cells of the rat hippocampus after QUIS exposure. It counts as functional. In a few lines:
as §4

Experiment [5] is filed under the species Rattus norvegicus. The experiment is described as §3. It counts as functional, organism-based. In a few lines:
as §4

The target of experiment [6] is Glutamate NMDA receptor. The description is as §1. It counts as functional, tissue-based. In a few lines:
as §2

The species entered for experiment [7] is Rattus norvegicus. The description is as §5. It counts as functional, organism-based. In a few lines:
as §4

Experiment [8] has as its target Glutamate NMDA receptor. Nature of the experiment: Inhibition of stimulus-evoked […] NMDA receptor response in lateral perforant path of the rat hippocampus. It counts as functional, tissue-based. In a few lines: (§6)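 Rat hippocampal slices (500 µm, male Sprague-Dawley, 30-50 days) with perforant path stimulation (0.1 ms, 4-30 V, 0.1 Hz). Field potential recorded in the dentate granule cell synaptic field of the lateral or medial perforant path at 34 °C. Drug doubled every 4 min from subthreshold up to >70% inhibition or 8 mM. IC50 interpolated from fractional peak amplitude vs log concentration; mean of ≥4 experiments.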

For experiment [9], the species on record is Rattus norvegicus. Nature of the experiment: Inhibition of stimulus-evoked kainate/AMPA receptor responses in CA1 pyramidal cells of the rat hippocampus after reversal with alpha AA. It counts as functional. In a few lines:
as §4

Experiment [10] has as its target T1, Glutamate NMDA receptor (Rattus norvegicus). Nature of the experiment: Inhibition of stimulus-evoked […] NMDA receptor response in medial perforant path of the rat hippocampus. It counts as functional, tissue-based. In a few lines: as §6

With `Cl.NCC/N=c1\c(O)c(O)c1=O`, the C50 in experiment [1] is 3.5 mM; in [2], over 10 mM; in [3], over 10 mM; in experiment [4] it was over 10 mM.

Turning to `NCCC/N=c1\c(O)c(O)c1=O`, the IC50 was over 10 mM in [5], 5.3 mM in [6], over 10 mM in [7] and over 10 mM in experiment [8].

In the case of `N[C@@H](C/N=c1\c(O)c(O)c1=O)C(=O)O`, the C50 was found to be 0.01 mM in experiment [1]; 0.001 mM in experiment [9]; 0.0011 mM in experiment [2]; 0.0059 mM in [10]; 0.0034 mM in [3]; 0.00055 mM in [4].
